# Experimental data taken from ChEMBL document CHEMBL3779798, “Novel seleno- and thio-urea derivatives with potent in vitro activities against several cancer cell lines” (Eur J Med Chem, 2016).
# Calls of active or inactive are those of the source. The calls are words filed in the database; no cut-off is given here.
# Experiments:
# HCT-116 [1] = test: Induction of apoptosis in human HCT116 cells assessed as early apoptotic cells at 1 uM after 24 hrs by caspase3/7 reagent based flow cytometry (reference value: 5.18%); format: functional
# HCT-116 [2] = test: Induction of apoptosis in human HCT116 cells assessed as viable cells at 5 uM after 24 hrs by annexin-V staining based flow cytometry analysis (reference value: 90.38%); format: functional; details: HCT-116, 24 h, read-out: Activity
# HT-29 [3] = test: Anticancer activity against human HT-29 cells assessed as inhibition of cell growth after 72 hrs by MTT assay; format: functional, cell-based; details: HT-29, 72 h
# Summary of the method: (§1)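 MTT assay at 3,000 cells/well. Cells treated with DMSO or seven concentrations from 0.5 to 50 µM for 24, 48 or 72 h. MTT added 3 h before the end point; formazan dissolved in DMSO and read at 570 and 630 nm. IC50 is the concentration giving 50% growth inhibition. Media: PANC-1, BxPC3 and 1205Lu in DMEM; DU145 and A549 in RPMI 1640; HT29, HCT116 and RKO in McCoy's 5A, all with 10% FBS and pen/strep, at 37 °C and 5% CO2.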
# HCT-116 [4] = test: Induction of apoptosis in human HCT116 cells assessed as viable cells at 1 uM after 24 hrs by annexin-V staining based flow cytometry analysis (reference value: 90.38%); format: functional; details: HCT-116, 24 h, read-out: Activity
# HCT-116 [5] = test: Induction of apoptosis in human HCT116 cells assessed as late apoptotic cells at 2.5 uM after 24 hrs by annexin-V staining based flow cytometry analysis (reference value: 1.06%); format: functional
# HCT-116 [6] = test: Induction of apoptosis in human HCT116 cells assessed as necrotic cells at 2.5 uM after 24 hrs by annexin-V staining based flow cytometry analysis (reference value: 0.72%); format: functional
# HCT-116 [7] = test: Induction of apoptosis in human HCT116 cells assessed as necrotic cells at 1 uM after 24 hrs by caspase3/7 reagent based flow cytometry (reference value: 4.14%); format: functional
# [8] = Anticancer activity against human DU145 cells assessed as inhibition of cell growth after 48 hrs by MTT assay; format: functional, cell-based; details: DU-145, 48 h; summary of the method: as §1
# [9] = Anticancer activity against human DU145 cells assessed as inhibition of cell growth after 72 hrs by MTT assay; format: functional, cell-based; details: DU-145, 72 h; summary of the method: as §1
# HCT-116 [10] = test: Induction of apoptosis in human HCT116 cells assessed as late apoptotic cells at 2.5 uM after 24 hrs by caspase3/7 reagent based flow cytometry (reference value: 2.28%); format: functional
# HCT-116 [11] = test: Decrease in pro-caspase3 level in human HCT116 cells at 0.5 to 5 uM after 24 hrs by western blot analysis; format: functional, cell-based
# Summary of the method: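 HCT116 cells (6 × 10^5/well) treated for 24 h. Whole-cell lysates made in RIPA buffer with phosphatase and protease inhibitors and PMSF, cleared at 15,000 g, resolved by SDS-PAGE and transferred to PVDF. Blots probed overnight in the cold with primary antibodies, then peroxidase-linked secondaries, and detected by ECL; β-actin antibody used.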
# RKO [12] = test: Anticancer activity against human RKO cells assessed as inhibition of cell growth after 48 hrs by MTT assay; format: functional, cell-based; summary of the method: as §1
# [13] = Induction of cell death in human HCT116 cells at 5 uM after 24 hrs by calcein-AM and ethidium homodimer-1 staining based flow cytometry analysis (reference value: 1.1%); format: functional, HCT-116
# A549 [14] = test: Anticancer activity against human A549 cells assessed as inhibition of cell growth after 72 hrs by MTT assay; format: functional, cell-based; details: A549, 72 h; summary of the method: as §1
# HCT-116 [15] = test: Induction of apoptosis in human HCT116 cells assessed as early apoptotic cells after 24 hrs by annexin-V staining based flow cytometry analysis; format: functional, cell-based
# HT-29 [16] = test: Anticancer activity against human HT-29 cells assessed as inhibition of cell growth after 24 hrs by MTT assay; format: functional, cell-based; details: HT-29, 24 h; summary of the method: as §1
# A549 [17] = test: Anticancer activity against human A549 cells assessed as inhibition of cell growth after 48 hrs by MTT assay; format: functional, cell-based; details: A549, 48 h; summary of the method: as §1
# HCT-116 [18] = test: Induction of apoptosis in human HCT116 cells assessed as early apoptotic cells at 5 uM after 24 hrs by annexin-V staining based flow cytometry analysis (reference value: 7.84%); format: functional
# [19] = Anticancer activity against human BxPC3 cells assessed as inhibition of cell growth after 48 hrs by MTT assay; format: functional, cell-based; details: BXPC-3, 48 h; summary of the method: as §1
# [20] = Induction of cell death in human HCT116 cells at 1 uM after 24 hrs by calcein-AM and ethidium homodimer-1 staining based flow cytometry analysis (reference value: 1.1%); format: functional, HCT-116
# HCT-116 [21] = test: Induction of apoptosis in human HCT116 cells assessed as late apoptotic cells after 24 hrs by annexin-V staining based flow cytometry analysis; format: functional, cell-based
# [22] = Anticancer activity against human HCT116 cells assessed as inhibition of cell growth after 72 hrs by MTT assay; format: functional, cell-based; details: HCT-116, 72 h; summary of the method: as §1
# [23] = Anticancer activity against human BxPC3 cells assessed as inhibition of cell growth after 24 hrs by MTT assay; format: functional, cell-based; details: BXPC-3, 24 h; summary of the method: as §1
# HCT-116 [24] = test: Reduction in Bcl2 level in human HCT116 cells after 24 hrs by western blot analysis; format: functional, cell-based
# Summary of the method: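 HCT116 cells (6 × 10^5/well) treated with rising concentrations for 24 h. Lysed in RIPA with phosphatase and protease inhibitors and PMSF, cleared at 15,000 g for 10 min. Lysates resolved by SDS-PAGE, transferred to PVDF, probed overnight in the cold with primary antibodies, then peroxidase-linked secondary for 1–4 h at room temperature, detected by ECL; β-actin antibody used.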
# [25] = Induction of cell death in human HCT116 cells at 2.5 uM after 24 hrs by calcein-AM and ethidium homodimer-1 staining based flow cytometry analysis (reference value: 1.1%); format: functional, HCT-116
# RKO [26] = test: Potency index, ratio IC50 of 5-FU to IC50 of compound for anticancer activity against human RKO cells; format: functional
# Summary of the method: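 Colon lines (McCoy's 5A, 10% FBS, penicillin/streptomycin, 37 °C, 5% CO2) seeded at 3,000 cells/well and exposed 24, 48 or 72 h to DMSO or seven concentrations across 0.5–50 µM. MTT added 3 h before end; formazan dissolved in DMSO, absorbance read at 570 and 630 nm. IC50 (50% growth inhibition) from curve fitting; index is the 5-FU IC50 divided by the compound IC50.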
# HCT-116 [27] = test: Decrease in number of viable cells in human HCT116 cells at 1 uM after 24 hrs by calcein-AM and ethidium homodimer-1 staining based flow cytometry analysis (reference value: 94.9%); format: functional
# HCT-116 [28] = test: Induction of apoptosis in human HCT116 cells assessed as early apoptotic cells at 1 uM after 24 hrs by annexin-V staining based flow cytometry analysis (reference value: 7.84%); format: functional
# HCT-116 [29] = test: Induction of apoptosis in human HCT116 cells assessed as viable cells at 1 uM after 24 hrs by caspase3/7 reagent based flow cytometry (reference value: 88.4%); format: functional; details: HCT-116, 24 h, read-out: Activity
# [30] = Anticancer activity against human PANC1 cells assessed as inhibition of cell growth after 24 hrs by MTT assay; format: functional, cell-based; details: PANC-1, 24 h; summary of the method: as §1
# HCT-116 [31] = test: Induction of apoptosis in human HCT116 cells assessed as late apoptotic cells at 1 uM after 24 hrs by caspase3/7 reagent based flow cytometry (reference value: 2.28%); format: functional
structure (smiles),measurement,setting,value
Br.Br.N=C(N)[Se]Cc1nc2ccccc2nc1C[Se]C(=N)N,Activity,HCT-116 [1],7.18%
same,viability at 5 µM,HCT-116 [2],24.6%
same,IC50,HT-29 [3],2.2 µM
same,viability at 1 µM,HCT-116 [4],78.1%
same,Activity,HCT-116 [5],11.64%
same,Activity,HCT-116 [6],0.58%
same,Activity,HCT-116 [7],3.18%
same,IC50,[8],2.8 µM
same,IC50,[9],1 µM
same,Activity,HCT-116 [10],5.72%
same,Activity,HCT-116 [11],Active
same,IC50,RKO [12],1.9 µM
same,Activity,[13],19.3%
same,IC50,A549 [14],1 µM
same,Activity,HCT-116 [15],Dose-dependent effect
same,IC50,HT-29 [16],5 µM
same,IC50,A549 [17],2 µM
same,Activity,HCT-116 [18],39.02%
same,IC50,[19],2.9 µM
same,Activity,[20],0.7%
same,Activity,HCT-116 [21],Dose-dependent effect
same,IC50,[22],0.7 µM
same,IC50,[23],3.6 µM
same,Activity,HCT-116 [24],Dose-dependent effect
same,Activity,[25],5.1%
same,Ratio IC50,RKO [26],>50
same,Activity,HCT-116 [27],96.9%
same,Activity,HCT-116 [28],19.44%
same,viability at 1 µM,HCT-116 [29],87%
same,IC50,[30],6.6 µM
same,Activity,HCT-116 [31],2.64%
